According to ChEMBL document CHEMBL4334464, “From Phenylthiazoles to Phenylpyrazoles: Broadening the Antibacterial Spectrum toward Carbapenem-Resistant Bacteria” (J Med Chem, 2019):
Converted amounts (≈) assume the structure as drawn. The source made the active and inactive calls. The calls are words filed in the database; no cut-off is given here.

Assays:
[1] = Apparent permeability across basolateral to apical side in human Caco2 cells after 2 hrs by LC/MS/MS analysis; assay type: ADME, cell-based; conditions: Caco-2
[2] = Efflux ratio of apparent permeability across basolateral to apical side over apical to basolateral side in human Caco2 cells after 2 hrs by LC/MS/MS analysis; assay type: ADME, cell-based; conditions: Caco-2
Staphylococcus aureus [3] = assay: Antibacterial activity against methicillin-resistant Staphylococcus aureus NRS123-USA400 clinical isolates assessed as ratio of MIC after and before 1 serial passages by broth microdilution assay; assay type: functional
Summary of the method: (§1)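 MRSA USA400 was serially passaged over a 14-day period in the presence of each compound or control antibiotic. MIC was determined by broth microdilution after each passage. A four-fold rise in MIC was taken as a sign of resistance.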

Staphylococcus aureus [4] = assay: Antibacterial activity against methicillin-resistant Staphylococcus aureus NRS123-USA400 clinical isolates assessed as ratio of MIC after and before 13 serial passages by broth microdilution assay; assay type: functional; summary of the method: as §1
Staphylococcus aureus [5] = assay: Antibacterial activity against vancomycin-resistant Staphylococcus aureus isolate 10 after 18 to 20 hrs in aerobic condition by CLSI-based broth microdilution assay; assay type: functional
Staphylococcus aureus [6] = assay: Antibacterial activity against vancomycin-resistant Staphylococcus aureus isolate 12 after 18 to 20 hrs in aerobic condition by CLSI-based broth microdilution assay; assay type: functional
Staphylococcus aureus [7] = assay: Bactericidal activity against methicillin-resistant Staphylococcus aureus NRS123-USA400 clinical isolates at 5 times MIC incubated over 24 hrs followed by replating on tryptic soy agar plate and further incubated for 18 to 20 hrs by time kill assay; assay type: functional, organism-based
Enterococcus faecalis = assay: Antibacterial activity against vancomycin-resistant Enterococcus faecalis ATCC 51299 clinical isolates after 18 to 20 hrs in aerobic condition by CLSI-based broth microdilution assay; assay type: functional
Enterococcus faecium = assay: Antibacterial activity against vancomycin-resistant Enterococcus faecium ATCC 700221 clinical isolates after 18 to 20 hrs in aerobic condition by CLSI-based broth microdilution assay; assay type: functional
Listeria monocytogenes = assay: Antibacterial activity against Listeria monocytogenes ATCC 19111 after 18 to 20 hrs in aerobic condition by CLSI-based broth microdilution assay; assay type: functional
Streptococcus pneumoniae [8] = assay: Antibacterial activity against cephalosporin-resistant Streptococcus pneumoniae ATCC 51916 clinical isolates after 18 to 20 hrs by CLSI-based broth microdilution assay; assay type: functional
Streptococcus pneumoniae [9] = assay: Antibacterial activity against methicillin-resistant Streptococcus pneumoniae ATCC 700677 clinical isolates after 18 to 20 hrs by CLSI-based broth microdilution assay; assay type: functional
Clostridioides difficile = assay: Antibacterial activity against Clostridium difficile ATCC BAA 1870 incubated for 48 hrs in anaerobic condition by CLSI-based broth microdilution assay; assay type: functional; conditions: ATCC BAA 1870, 48 h
Staphylococcus aureus [10] = assay: Antibiofilm activity against methicillin-resistant Staphylococcus aureus NRS384-USA300 clinical isolates assessed as inhibition of biofilm formation at 0.5 times MIC incubated for 24 hrs by crystal violet staining based spectrophotometric method relative to control; assay type: functional
Staphylococcus aureus [11] = assay: Antibacterial activity against methicillin-resistant Staphylococcus aureus NRS123-USA400 infected in mouse J774 cells assessed as reduction in intracellular bacterial cells at 2 times MIC incubated for 24 hrs followed by re-plating on TSA plate and measured after 18 to 22 hrs relative to control; assay type: functional
Summary of the method: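 J774 murine macrophages were infected with MRSA USA400 and then treated at 2×MIC for 24 h, in triplicate. The read-out was percent reduction in intracellular colony-forming units versus untreated infected cells.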

Acinetobacter baumannii [12] = assay: Antibacterial activity against Acinetobacter baumannii ATCC 19606 clinical isolates after 18 to 20 hrs in aerobic condition by CLSI-based broth microdilution assay; assay type: functional; conditions: ATCC 19606 = CIP 70.34 = JCM 6841
Acinetobacter baumannii [13] = assay: Antibacterial activity against Acinetobacter baumannii ATCC BAA 1141 clinical isolates after 18 to 20 hrs in aerobic condition by CLSI-based broth microdilution assay; assay type: functional
Acinetobacter baumannii [14] = assay: Antibacterial activity against Acinetobacter baumannii NR 17786 clinical isolates after 18 to 20 hrs in aerobic condition by CLSI-based broth microdilution assay; assay type: functional
Acinetobacter baumannii [15] = assay: Antibacterial activity against Acinetobacter baumannii NR 17785 clinical isolates after 18 to 20 hrs in aerobic condition by CLSI-based broth microdilution assay; assay type: functional
Escherichia coli [16] = assay: Antibacterial activity against Escherichia coli ATCC 25922 clinical isolates after 18 to 20 hrs in aerobic condition by CLSI-based broth microdilution assay; assay type: functional
Escherichia coli [17] = assay: Antibacterial activity against Escherichia coli ATCC 35150 clinical isolates after 18 to 20 hrs in aerobic condition by CLSI-based broth microdilution assay; assay type: functional
[18] = system: Enterobacter cloacae subsp. cloacae; assay: Antibacterial activity against Enterobacter cloacae subsp. cloacae ATCC BAA-1143 clinical isolates after 18 to 20 hrs in aerobic condition by CLSI-based broth microdilution assay; assay type: functional
Klebsiella pneumoniae [19] = assay: Antibacterial activity against Klebsiella pneumoniae BAA-1706 clinical isolates after 18 to 20 hrs in aerobic condition by CLSI-based broth microdilution assay; assay type: functional
Klebsiella pneumoniae [20] = assay: Antibacterial activity against Klebsiella pneumoniae BAA-1144 clinical isolates after 18 to 20 hrs in aerobic condition by CLSI-based broth microdilution assay; assay type: functional
Salmonella enterica = assay: Antibacterial activity against Salmonella enterica NR-170 clinical isolates after 18 to 20 hrs in aerobic condition by CLSI-based broth microdilution assay; assay type: functional
Salmonella enteritidis [21] = assay: Antibacterial activity against Salmonella enteritidis ATCC 13076 clinical isolates after 18 to 20 hrs in aerobic condition by CLSI-based broth microdilution assay; assay type: functional; conditions: Salmonella enterica subsp. enterica serovar Enteritidis
Salmonella enteritidis [22] = assay: Antibacterial activity against Salmonella enteritidis ATCC 14028 clinical isolates after 18 to 20 hrs in aerobic condition by CLSI-based broth microdilution assay; assay type: functional; conditions: Salmonella enterica subsp. enterica serovar Enteritidis
Salmonella typhimurium = assay: Antibacterial activity against Salmonella typhimurium ATCC 700720 after 18 to 20 hrs in aerobic condition by CLSI-based broth microdilution assay; assay type: functional; conditions: Salmonella enterica subsp. enterica serovar Typhimurium
Shigella flexneri = assay: Antibacterial activity against Shigella flexneri ATCC 9199 clinical isolates after 18 to 20 hrs in aerobic condition by CLSI-based broth microdilution assay; assay type: functional
Pseudomonas aeruginosa = assay: Antibacterial activity against Pseudomonas aeruginosa ATCC 15442 clinical isolates after 18 to 20 hrs in aerobic condition by CLSI-based broth microdilution assay; assay type: functional
Staphylococcus aureus [23] = assay: Antibacterial activity against methicillin-resistant Staphylococcus aureus NRS384-USA300 clinical isolates after 18 to 20 hrs in aerobic condition by CLSI protocol based broth microdilution assay; assay type: functional
Staphylococcus aureus [24] = assay: Antibacterial activity against Methicillin-sensitive Staphylococcus aureus ATCC 6538 clinical isolates after 18 to 20 hrs in aerobic condition by CLSI protocol based broth microdilution assay; assay type: functional
Staphylococcus aureus [25] = assay: Antibacterial activity against Methicillin-sensitive Staphylococcus aureus NRS107 clinical isolates after 18 to 20 hrs in aerobic condition by CLSI protocol based broth microdilution assay; assay type: functional
Staphylococcus aureus [26] = assay: Antibacterial activity against linezolid-resistant/Methicillin-resistant Staphylococcus aureus NRS119 clinical isolates after 18 to 20 hrs in aerobic condition by CLSI protocol based broth microdilution assay; assay type: functional
Staphylococcus aureus [27] = assay: Antibacterial activity against Methicillin-resistant Staphylococcus aureus NRS123-USA400 clinical isolates after 18 to 20 hrs in aerobic condition by CLSI protocol based broth microdilution assay; assay type: functional
[28] = system: Staphylococcus epidermidis; assay: Antibacterial activity against Staphylococcus epidermidis NRS101 after 18 to 20 hrs in aerobic condition by CLSI-based broth microdilution assay; assay type: functional
Escherichia coli [29] = assay: Antimicrobial activity against Escherichia coli JW55031 harboring deltatolC mutant after 18 to 20 hrs in aerobic condition by CLSI protocol based broth microdilution assay; assay type: functional
Escherichia coli [30] = assay: Antibacterial activity against Escherichia coli BW25113 clinical isolates after 18 to 20 hrs in aerobic condition by CLSI-based broth microdilution assay; assay type: functional
Salmonella enteritidis [31] = assay: Antibacterial activity against Salmonella enteritidis ATCC 14028 infected in mouse J774 cells assessed as reduction in intracellular bacterial cells at 2 times MIC incubated for 24 hrs followed by re-plating on TSA plate and measured after 18 to 22 hrs relative to control; assay type: functional; conditions: Salmonella enterica subsp. enterica serovar Enteritidis
Summary of the method: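 J774 murine macrophages infected with Salmonella enteritidis ATCC 14028, then treated at 2×MIC for 24 h, in triplicate. Read-out is the percent reduction in intracellular colony forming units versus the untreated control.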

Compound: CC(=O)C(=CN(C)C)C(C)=O
- Papp B→A at 2 h [1]: 1.2 ×10⁻⁶ cm/s
- efflux ratio at 2 h [2]: > 2

Compound: CO[C@H]1/C=C/O[C@@]2(C)Oc3c(C)c(O)c4c(O)c(c(/C=N/N5CCN(C)CC5)c(O)c4c3C2=O)NC(=O)/C(C)=C\C=C\[C@H](C)[C@H](O)[C@@H](C)[C@@H](O)[C@@H](C)[C@H](OC(C)=O)[C@@H]1C [RIFAMPIN]
- Ratio (Staphylococcus aureus [3]): 7
- Ratio (Staphylococcus aureus [4]): >500000

Compound: CN[C@H](CC(C)C)C(=O)N[C@H]1C(=O)N[C@@H](CC(N)=O)C(=O)N[C@H]2C(=O)N[C@H]3C(=O)N[C@H](C(=O)N[C@H](C(=O)O)c4cc(O)cc(O)c4-c4cc3ccc4O)[C@H](O)c3ccc(c(Cl)c3)Oc3cc2cc(c3O[C@@H]2O[C@H](CO)[C@@H](O)[C@H](O)[C@H]2O[C@H]2C[C@](C)(N)[C@H](O)[C@H](C)O2)Oc2ccc(cc2Cl)[C@H]1O [VANCOMYCIN]
- MIC (Staphylococcus aureus [5]): > 64 µg/mL
- MIC (Staphylococcus aureus [6]): 64 µg/mL (≈ 44.2 µM)
- Activity (Staphylococcus aureus [7]): Active
- MIC (Enterococcus faecalis): 32 µg/mL (≈ 22.1 µM)
- MIC (Enterococcus faecium): > 64 µg/mL
- MIC (Listeria monocytogenes): 2 µg/mL (≈ 1.38 µM)
- MIC (Streptococcus pneumoniae [8]): 2 µg/mL (≈ 1.38 µM)
- MIC (Streptococcus pneumoniae [9]): 1 µg/mL (≈ 0.69 µM)
- MIC (Clostridioides difficile): 1 µg/mL (≈ 0.69 µM)
- inhibition (INH) (Staphylococcus aureus [10]): 18%
- Activity (Staphylococcus aureus [11]): inactive

Compound: GENTAMICIN
- MIC (Acinetobacter baumannii [12]): 16 µg/mL
- MIC (Acinetobacter baumannii [13]): 4 µg/mL
- MIC (Acinetobacter baumannii [14]): 64 µg/mL
- MIC (Acinetobacter baumannii [15]): > 64 µg/mL
- MIC (Escherichia coli [16]): 1 µg/mL
- MIC (Escherichia coli [17]): 1 µg/mL
- MIC [18]: 1 µg/mL
- MIC (Klebsiella pneumoniae [19]): 8 µg/mL
- MIC (Klebsiella pneumoniae [20]): 16 µg/mL
- MIC (Salmonella enterica): 1 µg/mL
- MIC (Salmonella enteritidis [21]): 1 µg/mL
- MIC (Salmonella enteritidis [22]): 1 µg/mL
- MIC (Salmonella typhimurium): 1 µg/mL
- MIC (Shigella flexneri): 1 µg/mL
- MIC (Pseudomonas aeruginosa): 2 µg/mL

Compound: CC(=O)NC[C@H]1CN(c2ccc(N3CCOCC3)c(F)c2)C(=O)O1 [LINEZOLID]
- MIC (Staphylococcus aureus [23]): 1 µg/mL (≈ 2.96 µM)
- MIC (Staphylococcus aureus [24]): 1 µg/mL (≈ 2.96 µM)
- MIC (Staphylococcus aureus [25]): 1 µg/mL (≈ 2.96 µM)
- MIC (Staphylococcus aureus [26]): 32 µg/mL (≈ 94.9 µM)
- MIC (Staphylococcus aureus [27]): 1 µg/mL (≈ 2.96 µM)
- MIC (Staphylococcus aureus [5]): 1 µg/mL (≈ 2.96 µM)
- MIC (Staphylococcus aureus [6]): 1 µg/mL (≈ 2.96 µM)
- MIC [28]: ≤ 0.5 µg/mL
- MIC (Enterococcus faecium): 1 µg/mL (≈ 2.96 µM)
- MIC (Listeria monocytogenes): 1 µg/mL (≈ 2.96 µM)

Compound: C/C(=N/NC(=N)N)c1sc(-c2ccc(C#Cc3ccccc3)cc2)nc1C
- Activity (Escherichia coli [29]): inactive
- Activity (Acinetobacter baumannii [12]): inactive
- Activity (Escherichia coli [30]): inactive
- Activity (Klebsiella pneumoniae [19]): inactive
- Activity (Pseudomonas aeruginosa): inactive

Compound: NC[C@H]1O[C@H](O[C@H]2[C@H](O)[C@@H](O[C@H]3O[C@H](CO)[C@@H](O)[C@H](N)[C@H]3O)[C@H](N)C[C@@H]2N)[C@H](O)[C@@H](O)[C@@H]1O
- Activity (Salmonella enteritidis [31]): inactive

Compound: C/C(=N\NC(=N)N)c1sc(-c2ccc(C#CC3CCCC3)cc2)nc1C
- Activity (Escherichia coli [29]): inactive
- Activity (Acinetobacter baumannii [12]): inactive
- Activity (Escherichia coli [30]): inactive
- Activity (Klebsiella pneumoniae [19]): inactive
- Activity (Pseudomonas aeruginosa): inactive

Compound: C/C(=N\NC1=NCCN1)c1cnn(-c2ccc(C#CC(C)(C)C)cc2)c1C
- MIC (Staphylococcus aureus [23]): 16 µg/mL (≈ 44.1 µM)
- MIC (Escherichia coli [29]): 16 µg/mL (≈ 44.1 µM)
- inhibition (INH) (Staphylococcus aureus [10]): 62%
